Measurements: ChEMBL document CHEMBL1671645, “Pharmacokinetics and absorption of posaconazole oral suspension under various gastric conditions in healthy volunteers” (Antimicrob Agents Chemother, 2009)

Legend:
[1] = Cmax in healthy human plasma at 200 mg QID, po administered as suspension for 7 days coadministered with nutritional supplement; format: ADME, organism-based; design: dose 200 mg, route oral
Method in brief: (§1)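 Twelve healthy subjects took oral suspension for 7 days as 400 mg BID or 200 mg QID, either fasting or with a Boost-type nutritional supplement, in a crossover with 14–21 day washouts. Nonfat snacks of 800 cal/day or less were allowed. Plasma was sampled 0–168 h after the day-7 morning dose only and analysed by LC-MS/MS. AUC is AUC_τ, normalized to dose.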

Homo sapiens [2] = test: Toxicity in healthy human assessed as adverse events at 400 mg BID, po administered as suspension for 7 days; format: organism-based; conditions: in vivo, 168 h
Method in brief: (§2)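 Healthy volunteers monitored for adverse events, vital signs, clinical laboratory values and 12-lead ECG. Adverse events tabulated by body system or organ class and severity and summarized by treatment across the crossover regimens.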

Homo sapiens [3] = test: AUC in fasted healthy human at 200 mg QID, po administered as suspension for 7 days; format: ADME, organism-based, Plasma; conditions: in vivo, 168 h; method in brief: as §1
[4] = Half life in fasted healthy human at 200 mg QID, po administered as suspension for 7 days; format: ADME, organism-based; conditions: in vivo
Method in brief: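 Healthy volunteers given oral suspension (40 mg/ml) for 7 days, fasted or with nutritional supplement (Boost); four-way crossover, 14–21-day washout, nonfat snacks ≤800 cal/day allowed. On day 7 only the morning dose was given; plasma sampled predose to 168 h after it. LC-MS/MS (LLOQ 5.00 ng/ml). t1/2 = ln(2)/K from log-linear terminal slope; Tmax as median.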

Homo sapiens [5] = test: Apparent total body clearance in fasted healthy human at 400 mg BID, po administered as suspension for 7 days; format: ADME, organism-based; conditions: in vivo, 168 h; method in brief: as §1
Homo sapiens [6] = test: Toxicity in healthy human assessed as headache at 200 mg QID, po administered as suspension for 7 days coadministered with nutritional supplement; format: organism-based; conditions: in vivo, 168 h
Method in brief: (§3)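 Healthy volunteers (n = 12) took oral posaconazole suspension (40 mg/ml) for 7 days in a four-way randomized crossover with a 14- to 21-day washout. Subjects stayed fasted throughout, with nonfat snacks up to 800 cal/day allowed. Where given, Boost was taken with each dose. Safety covered adverse events, vital signs, clinical labs and 12-lead ECG, with AEs tabulated by body system and severity per treatment.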

[7] = Cmax in fasted healthy human plasma at 400 mg administered as single dose suspension; format: ADME, organism-based; design: dose 400 mg
[8] = Tmax in fasted healthy human at 400 mg administered as single dose suspension; format: ADME, organism-based; conditions: in vivo
Method in brief: (§4)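 Single oral suspension dose in fasting healthy volunteers, alone, with 12 oz ginger ale, after esomeprazole 40 mg once each morning days −2 to 1, or both; four-way crossover, 7–10-day washout. EDTA plasma 0–168 h. LC-MS/MS (LLOQ 5.00 ng/ml). t1/2 = ln(2)/K from terminal log-linear regression; Tmax median.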

Homo sapiens [9] = test: Toxicity in healthy human assessed as dizziness at 400 mg BID, po administered as suspension for 7 days coadministered with nutritional supplement; format: organism-based; conditions: in vivo, 168 h; method in brief: as §3
Homo sapiens [10] = test: Toxicity in healthy human assessed as fatigue at 400 mg administered as single dose suspension coadministered with nutritional supplement and 4 mg loperamide as two 2 mg tablets; format: organism-based; conditions: in vivo
Method in brief: (§5)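 Three-way randomized crossover in 13 healthy volunteers with a 7- to 10-day washout. Each period was one 400-mg oral posaconazole suspension dose with a nutritional supplement. Metoclopramide 10 mg was given orally three times daily on the day before and the day of dosing; loperamide was a single 4 mg. Safety was assessed from adverse events, tabulated by body system and severity per treatment.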

[11] = Half life in fasted healthy human at 400 mg administered as single dose suspension coadministered with acidic carbonated beverage and proton pump inhibitor; format: ADME, organism-based; conditions: in vivo; method in brief: as §4
[12] = Apparent total body clearance in healthy human at 400 mg administered as single dose suspension coadministered with nutritional supplement and 10 mg metoclopramide; format: ADME, organism-based; conditions: in vivo, po
Method in brief: (§6)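 A three-way crossover in 13 healthy subjects gave one 400 mg oral suspension dose with a nutritional supplement, either alone, with metoclopramide 10 mg orally three times daily on the day before and the day of dosing, or with a single 4 mg dose of loperamide. Plasma was taken 0–168 h for LC-MS/MS. Analysis was noncompartmental.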

Homo sapiens [13] = test: Toxicity in healthy human assessed as adverse events at 400 mg administered as single dose suspension after 20 mins after consumption of high fat meal; format: organism-based; conditions: in vivo; method in brief: as §2
[14] = Cmax in healthy human plasma at 400 mg administered as single dose suspension coadministered with nutritional supplement and 10 mg metoclopramide; format: ADME, organism-based; design: dose 400 mg; method in brief: as §6
Homo sapiens [15] = test: Toxicity in healthy human assessed as nausea at 400 mg administered as single dose suspension coadministered with nutritional supplement and 4 mg loperamide as two 2 mg tablets; format: organism-based; conditions: in vivo; method in brief: as §5
Homo sapiens [16] = test: Apparent total body clearance in healthy human at 200 mg QID, po administered as suspension for 7 days coadministered with nutritional supplement; format: ADME, organism-based; conditions: in vivo, 168 h; method in brief: as §1
[17] = Half life in fasted healthy human at 400 mg administered as single dose suspension coadministered with proton pump inhibitor; format: ADME, organism-based; conditions: in vivo; method in brief: as §4
Homo sapiens [18] = test: Toxicity in healthy human assessed as adverse events at 400 mg administered as single dose suspension coadministered with acidic carbonated beverage; format: organism-based; conditions: in vivo; method in brief: as §2
Homo sapiens [19] = test: Toxicity in healthy human assessed as dizziness at 400 mg BID, po administered as suspension for 7 days; format: organism-based; conditions: in vivo, 168 h; method in brief: as §3
Homo sapiens [20] = test: Toxicity in healthy human assessed as dizziness at 400 mg administered as single dose suspension coadministered with nutritional supplement; format: organism-based; conditions: in vivo; method in brief: as §5

SMILES: CC[C@@H]([C@H](C)O)n1ncn(-c2ccc(N3CCN(c4ccc(OC[C@@H]5CO[C@@](Cn6cncn6)(c6ccc(F)cc6F)C5)cc4)CC3)cc2)c1=O [POSACONAZOLE]
- Cmax [1]: 2160 ng/mL
- Activity (Homo sapiens [2]): 75%
- AUC (Homo sapiens [3]): 132 µg·h/mL
- half-life [4]: 34.7 h
- CL/F (Homo sapiens [5]): 54.6 L/h
- Activity (Homo sapiens [6]): 25%
- Cmax [7]: 181 ng/mL
- Tmax [8]: 5 h
- Activity (Homo sapiens [9]): 33%
- Activity (Homo sapiens [10]): 15%
- half-life [11]: 27.8 h
- CL/F [12]: 993 mL/min
- Activity (Homo sapiens [13]): 25%
- Cmax [14]: 232 ng/mL
- Activity (Homo sapiens [15]): 23%
- CL/F (Homo sapiens [16]): 20.4 L/h
- half-life [17]: 25.7 h
- Activity (Homo sapiens [18]): 25%
- Activity (Homo sapiens [19]): 33%
- Activity (Homo sapiens [20]): 15%
